Measured values taken from publication PMC7781011 (Journal of Inflammation Research, 2020).
Entries after “also recorded” stand apart in the source; their conditions may differ. Like-named read-outs stand apart in the source and are kept apart here.

What was measured:
[1] = tested on: carrageenan-induced hind paw edema of rats; assay: Carrageenan-induced rat paw edema model; type: in vivo, rat (male Fischer F344); settings: for TXB2 levels in paw exudates / LTB4 levels in paw exudates / PGE2 levels in paw exudates / PGI2 levels in paw exudates: 400 ppm; for edema inhibition (maximum): 400 ppm in diet (oral), 3 hours after carrageenan injection; for LTB4 levels in paw exudates / PGE2 levels in paw exudates / PGI2 levels in paw exudates: compared to control (vehicle)
Procedure, shortened: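 Male F344 rats (350–400 g) fed AIN-76A diet, either control or with compound or reference inhibitor at 400 ppm; separate saline group. 0.1 mL 1% λ-carrageenan in saline injected subplantar into left hind paw, saline into right. Dorsiventral paw thickness by digital caliper before and 1–6 h after injection; % edema inhibition. Paw exudate PGE2, LTB4, TXB2 and PGI2 measured by ELISA. Stomach and organs examined for ulcers.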

[2] = tested on: CD68-positive inflammatory cell infiltration and TNF-α expression in paw tissue; assay: Immunofluorescence and immunoblot analysis of carrageenan-injected paw tissue; type: in vivo; settings: rat, 400 ppm, compared to the untreated control
Procedure, shortened: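 Paw tissue: 4-µm FFPE sections, citrate pH 6.0 epitope retrieval (99°C, 30 min). Blocked with serum/BSA 40 min. Alexa700-CD68 (1:50) and TNF-α (1:100) overnight at 4°C, Alexa488 secondary for TNF-α. Confocal imaging, stained cells counted by image analysis. Immunoblot: 20 µg protein, 12% SDS-PAGE, PVDF. CD68 and TNF-α (1:100), HRP secondary, ECL, β-actin loading control.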

[3] = tested on: normal colonocytes of rats; assay: MTT assay; type: cell-based, rat; settings: 0.1–100 µM, 24 hours
Procedure, shortened: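 Normal rat colonocytes exposed 24 h to compound (0.1–100 µM), then MTT reagent for 2 h at 37°C. Formazan dissolved in DMSO, absorbance read at 570 nm with 620 nm reference. Three independent experiments, expressed as percent viability.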

human COX-1 = human COX-1 (Homo sapiens, UniProt P23219); assay: Circular dichroism, change in secondary structure; settings: CD, Human COX-1, LFA-9 10 µM
Procedure, shortened: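 Native and compound-treated (0.1–10 µM) enzymes in PBS pH 7.4 at final protein 200 µM. CD spectra corrected by subtracting buffer blanks. Percent change in secondary structure (α-helix, β-sheet) calculated with the CAPITO analysis server.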

[4] = In vitro metabolic stability in activated liver S9 fraction; type: in vitro ADME; settings: rat liver S9 fraction activated with NADPH, UDPGA, GSH, PAPS; 500 µM
Procedure, shortened: (§1)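 Mouse or rat liver S9 fraction isolated and activated with NADPH, UDPGA, GSH and PAPS before compound addition. Samples taken at 0, 15, 30, 45 and 60 min. Compound extracted with acetonitrile and quantified by reversed-phase HPLC with PDA detection. Percent remaining calculated from peak areas at 0 and 60 min.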

[5] = as above; type: in vitro ADME; settings: mouse liver S9 fraction activated with NADPH, UDPGA, GSH, PAPS; 500 µM
Procedure, shortened: as §1

[6] = tested on: LTB4 production in LPS-stimulated macrophages of humans, mice, and rats; assay: LTB4 production in LPS-stimulated macrophages, range over species; type: cell-based; settings: Macrophage, read-out: IC50 range LTB4 production
Procedure, shortened: (§2)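 Human macrophages derived from THP-1 monocytes with PMA. Rat/mouse peritoneal macrophages collected by lavage with ice-cold DMEM, selected by glass adherence (1 h, 37°C), Trypan-blue checked. Cells in DMEM+10% FBS at 10,000 (96-well) or 40,000 (24-well) per well, given non-toxic compound doses, then LPS 10 µg/mL for 24 h. PGE2, PGI2 and LTB4 measured in supernatant. IC50 by four-parameter nonlinear regression.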

[7] = tested on: PGE2 production, colon tumor spheroids of Apc^Pirc/+ rats; assay: PGE2 in colon spheroid culture supernatant; type: cell-based, rat; settings: compared with the untreated control
Procedure, shortened: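 Pirc rat colorectal crypt/single-cell spheroids grown in ultra-low-attachment wells in B27/N2, FBS, EGF, Noggin, R-spondin 1 and Y-27632 medium, changed every other day. PGE2 in supernatants of treated and untreated wells measured by ELISA, in pg/mL.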

rat 5-LOX = target: T1, rat 5-LOX (Rattus norvegicus, UniProt P12527); assay: Cell-free fluorometric 5-LOX assay; type: biochemical
T1 sequence (P12527 1-673): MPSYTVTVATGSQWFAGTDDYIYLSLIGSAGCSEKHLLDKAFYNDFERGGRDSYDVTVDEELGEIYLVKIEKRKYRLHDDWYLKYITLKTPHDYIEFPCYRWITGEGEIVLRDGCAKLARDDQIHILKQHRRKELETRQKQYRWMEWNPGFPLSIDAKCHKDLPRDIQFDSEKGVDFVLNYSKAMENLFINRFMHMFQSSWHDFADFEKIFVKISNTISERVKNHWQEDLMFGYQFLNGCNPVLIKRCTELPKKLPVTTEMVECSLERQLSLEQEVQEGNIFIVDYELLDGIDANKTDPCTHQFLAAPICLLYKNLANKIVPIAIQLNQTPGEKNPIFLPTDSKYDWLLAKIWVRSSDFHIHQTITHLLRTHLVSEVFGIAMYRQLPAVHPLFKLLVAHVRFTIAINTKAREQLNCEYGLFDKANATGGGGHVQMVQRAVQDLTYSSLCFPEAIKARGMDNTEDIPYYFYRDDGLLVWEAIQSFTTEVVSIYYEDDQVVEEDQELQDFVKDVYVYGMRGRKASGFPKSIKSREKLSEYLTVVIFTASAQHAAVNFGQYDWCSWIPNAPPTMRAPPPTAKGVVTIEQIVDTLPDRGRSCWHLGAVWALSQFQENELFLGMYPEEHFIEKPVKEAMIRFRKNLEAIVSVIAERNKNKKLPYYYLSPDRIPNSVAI

[8] = tested on: PGI2 production in LPS-stimulated macrophages of humans, mice, and rats; assay: PGI2 production in LPS-stimulated macrophages, range over species; type: cell-based; settings: Macrophage
Procedure, shortened: as §2

Chain of human COX-1 (P23219 24-599): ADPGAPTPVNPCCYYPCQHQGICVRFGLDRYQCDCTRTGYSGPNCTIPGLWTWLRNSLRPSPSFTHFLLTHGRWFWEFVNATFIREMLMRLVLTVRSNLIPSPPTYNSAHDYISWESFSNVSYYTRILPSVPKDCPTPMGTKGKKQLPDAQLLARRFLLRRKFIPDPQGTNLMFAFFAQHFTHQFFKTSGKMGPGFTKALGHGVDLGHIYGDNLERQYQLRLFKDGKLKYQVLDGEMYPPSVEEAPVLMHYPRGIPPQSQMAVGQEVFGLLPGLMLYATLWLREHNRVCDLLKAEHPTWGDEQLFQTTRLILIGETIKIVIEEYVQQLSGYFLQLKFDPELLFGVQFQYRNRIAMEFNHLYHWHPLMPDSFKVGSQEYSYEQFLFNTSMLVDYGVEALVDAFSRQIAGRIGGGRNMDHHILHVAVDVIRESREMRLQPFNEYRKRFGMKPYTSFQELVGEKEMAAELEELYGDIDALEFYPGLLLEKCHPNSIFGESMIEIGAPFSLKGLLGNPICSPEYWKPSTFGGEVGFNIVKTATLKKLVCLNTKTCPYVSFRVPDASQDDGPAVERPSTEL

IC50 ([8]; read-out: IC50 range PGI2 production)	SMILES	TXB2 levels in paw exudates [1]	gastrointestinal (and other) toxicity ([1]; 400 ppm in diet)	edema inhibition (maximum) [1]	LTB4 levels in paw exudates [1]	PGE2 levels in paw exudates [1]	PGI2 levels in paw exudates [1]	CD68-positive inflammatory cell infiltration in paw tissue [2]	expression of TNF-α in paw tissue [2]	cytotoxicity to normal rat colonic epithelial cells [3]	Change in Secondary Structure (human COX-1)	LFA-9 remaining after 60-minutes incubation [4]	LFA-9 remaining after 60-minutes incubation [5]	IC50 [6]	inhibition of PGE2 production [7]	IC50 (rat 5-LOX)	IC50 ([8]; read-out: IC50 PGI2 production)
–	CC1(C)Cc2c(-c3ccccc3)c(-c3ccc(Cl)cc3)c(CC(=O)NCC(=O)O)n2C1 [LFA-9, 2-[[2-[2-(4-chlorophenyl)-6,6-dimethyl-1-phenyl-5,7-dihydropyrrolizin-3-yl]acetyl]amino]acetic acid]	maintained homeostasis	did not show any gastrointestinal toxicity; also recorded: did not show any gastrointestinal and any other toxicities	70.4%	reduced	reduced	spared	significantly decreased	significantly decreased	no cytotoxicity	No change in secondary structure	98.3%	96.1%	630 to 1240 nM	82%	890 nM	> 100000 nM
850 to 910 nM	CC1(C)Cc2c(-c3ccccc3)c(-c3ccc(Cl)cc3)c(CC(=O)O)n2C1 [Licofelone, reference compound]	reduced	–	61.7%	reduced	reduced	reduced	–	–	–	–	–	–	530 to 1600 nM	63%	640 nM	–
